PMC9977399 (Chemical Science, 2023)

Experiments:
[1] = tested on: lamin A processing in staurosporine-treated Jurkat T cells; experiment: western blot of lamin A processing upon inhibitor treatment; type: cell-based, human; details: inhibitor 5 or 25 μM, 2 h preincubation, staurosporine 5 μM, 4 h
Method in brief: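 Low-passage Jurkat T cells (100000 per 0.5 mL) were pretreated 2 h with inhibitor (5 or 25 μM, 1% DMSO; control 1% DMSO), then given staurosporine 5 μM for 4 or 8 h. Lysates were boiled in SDS/DTT and run on 4–12% Bis-Tris SDS–PAGE, then nitrocellulose, blocked with 2% BSA/TBS-T. Primary antibodies (caspase 3, PARP, caspase 6, lamin A/C; 1:1000, overnight 4 °C) were followed by fluorescent secondaries. Bands were quantified from 700/800 nm scans.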

caspase 6 [2] = target: T1, caspase 6 (Homo sapiens, UniProt P55212); experiment: kinetic of AIE substrates; type: biochemical; details: caspases 3 and 6 at 10 nM or 50 nM, ex 312/em 450 nm, 30 min
T1 sequence (P55212 24-179 limits assumed): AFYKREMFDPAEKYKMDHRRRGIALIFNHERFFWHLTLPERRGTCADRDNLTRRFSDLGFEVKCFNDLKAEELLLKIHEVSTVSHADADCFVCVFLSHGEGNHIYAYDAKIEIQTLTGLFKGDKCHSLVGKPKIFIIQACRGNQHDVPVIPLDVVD
T1 sequence (P55212 194-293 limits assumed): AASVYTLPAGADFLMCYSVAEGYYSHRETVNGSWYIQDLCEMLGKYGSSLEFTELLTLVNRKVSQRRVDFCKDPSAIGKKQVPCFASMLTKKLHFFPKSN
Method in brief: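 Recombinant human caspases 3 and 6 were active-site titrated with zVAD-fmk and used at 10 or 50 nM. Buffer: 10% w/v sucrose, 20 mM PIPES, 10 mM NaCl, 1 mM EDTA, 10 mM DTT, pH 7.2–7.4. Enzyme was preincubated 15 min, then added to AIE substrates from DMSO at varied final concentrations, 37 °C. Relative hydrolysis rate came from the linear fluorescence segment. At least three replicates, mean ± SD.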

caspase 6 [3] = target: T1, caspase 6; experiment: kobs/I inhibition parameter of AOMK inhibitors; type: biochemical; details: substrate Ac-VEID-ACC 100 μM, 37 °C
Method in brief: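 Recombinant human caspase 6 was active-site titrated with zVAD-fmk and preactivated 15 min at 37 °C in sucrose/PIPES/NaCl/EDTA/DTT buffer, pH 7.2–7.4. Serial inhibitor dilutions with substrate were pre-equilibrated 15 min at 37 °C, then enzyme was added. ACC fluorescence (ex 355/em 460 nm) was read for 30 min from start under pseudo-first-order conditions. Second-order kobs/I: at least three independent runs, mean ± SD.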

caspase 9 = target: T2, caspase 9 (Homo sapiens, UniProt P55211); experiment: kobs/I inhibition parameter of AOMK inhibitors; type: biochemical; details: substrate Ac-LEHD-ACC 100 μM, 37 °C
T2 sequence (P55211 1-315 limits assumed): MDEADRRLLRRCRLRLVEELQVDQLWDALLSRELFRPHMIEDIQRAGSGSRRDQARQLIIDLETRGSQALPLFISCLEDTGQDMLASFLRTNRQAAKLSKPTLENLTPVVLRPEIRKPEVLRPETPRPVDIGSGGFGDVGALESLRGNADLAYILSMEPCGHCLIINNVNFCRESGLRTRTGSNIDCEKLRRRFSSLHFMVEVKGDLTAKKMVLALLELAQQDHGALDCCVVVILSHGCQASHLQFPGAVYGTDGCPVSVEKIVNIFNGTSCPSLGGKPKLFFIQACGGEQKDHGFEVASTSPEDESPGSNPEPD
T2 sequence (P55211 331-416 limits assumed): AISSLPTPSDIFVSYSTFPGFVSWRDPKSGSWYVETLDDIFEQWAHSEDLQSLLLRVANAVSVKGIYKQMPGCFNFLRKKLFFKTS
Method in brief: (§1)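 Recombinant human caspases 8, 9 or 10 were active-site titrated with zVAD-fmk and preactivated 15 min at 37 °C. Buffer: sucrose/PIPES/NaCl/EDTA/DTT, pH 7.2–7.4, plus 0.75 M sodium citrate to dimerise. Inhibitor dilutions were mixed with substrate and held 15 min at 37 °C before enzyme addition. Fluorescence (ex 355/em 460 nm) was followed 30 min; pseudo-first-order kobs/I from ≥3 experiments, mean ± SD.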

[4] = tested on: lamin A processing in staurosporine-treated Jurkat T cells; experiment: mass cytometry, anti-lamin A; type: cell-based, human; details: inhibitor 5 or 25 μM, 2 h preincubation, staurosporine 5 μM, 4 h
Method in brief: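 Jurkat T cells (1,000,000 per 0.5 mL) were pretreated 2 h with inhibitor (5 or 25 μM), then given staurosporine 5 μM for 4 h. Cells were fixed in 4% PFA (20 min, 4 °C), Perm-S permeabilised and stained 2 h RT with metal-tagged antibodies (lamin A 142Nd, cleaved PARP 143Nd, caspase 6 159Tb, cleaved caspase 3 172Yb). Ir191/193 DNA stain followed; CyTOF acquisition within 12 h.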

caspase 8 = caspase 8 (Homo sapiens, UniProt Q14790); experiment: kobs/I inhibition parameter of AOMK inhibitors; type: biochemical; details: substrate Ac-LEHD-ACC 100 μM, 37 °C
Method in brief: as §1

caspase 10 = target: T3, caspase 10 (Homo sapiens, UniProt Q92851); experiment: kobs/I inhibition parameter of AOMK inhibitors; type: biochemical; details: substrate Ac-LEHD-ACC 100 μM, 37 °C
T3 sequence (Q92851 220-415 limits assumed): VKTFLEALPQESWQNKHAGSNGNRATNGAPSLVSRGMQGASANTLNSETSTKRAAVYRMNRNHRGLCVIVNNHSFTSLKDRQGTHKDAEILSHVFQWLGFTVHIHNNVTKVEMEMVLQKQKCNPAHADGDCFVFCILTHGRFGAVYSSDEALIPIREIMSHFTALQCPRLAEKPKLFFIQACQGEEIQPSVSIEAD
T3 sequence (Q92851 416-521 limits assumed): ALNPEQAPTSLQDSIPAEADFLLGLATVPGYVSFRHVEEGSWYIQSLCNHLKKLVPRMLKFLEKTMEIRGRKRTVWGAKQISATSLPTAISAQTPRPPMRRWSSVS
Method in brief: as §1

Chain of caspase 8 (Q14790 217-374 limits assumed): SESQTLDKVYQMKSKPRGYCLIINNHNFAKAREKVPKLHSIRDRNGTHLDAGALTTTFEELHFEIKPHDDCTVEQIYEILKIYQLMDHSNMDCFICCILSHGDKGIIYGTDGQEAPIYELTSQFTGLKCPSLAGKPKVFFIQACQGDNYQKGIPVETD
Chain of caspase 8 (Q14790 385-479 limits assumed): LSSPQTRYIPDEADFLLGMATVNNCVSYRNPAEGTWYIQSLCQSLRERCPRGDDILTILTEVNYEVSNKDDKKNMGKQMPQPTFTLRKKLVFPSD

| Substance | prevention of lamin A cleavage (western blot) [1] | selectivity for caspase 6 over caspase 3 (AIE substrate hydrolysis) (caspase 6 [2]) | potency toward caspase 6 (kobs/I, in words) (caspase 6 [3]) | inhibition of apical caspase 9 (in words) (caspase 9) | effect on lamin A processing (mass cytometry) [4] | inhibition of apical caspase 8 (in words) (caspase 8) | inhibition of apical caspase 10 (in words) (caspase 10) |
| --- | --- | --- | --- | --- | --- | --- | --- |
| Ac-EVEID-AOMK | only partially effective in preventing lamin A cleavage |  |  |  |  |  |  |
| Ac-EVEID-K(T PE )-NH2 [Ac-EVEID-K-TPE] |  | very high selectivity over caspase 3 |  |  |  |  |  |
| Ac-EVEhFD-AOMK | only partially effective in preventing lamin A cleavage |  | most potent inhibitors of caspase 6 |  |  |  |  |
| Ac-hFVEID-AOMK | largely prevent lamin A |  | most potent inhibitors of caspase 6 | poor inhibitor | efficiently block lamin A processing | poor inhibitor | poor inhibitor |
